Reference: ChEMBL document CHEMBL4387704, “Design, synthesis and biological evaluation of novel isoindolinone derivatives as potent histone deacetylase inhibitors” (Eur J Med Chem, 2019)
Activity calls are given as the source filed them. The rule behind the calls is not given here.

Columns and labels:
Histone deacetylase 1 = Histone deacetylase 1 (Homo sapiens, UniProt Q13547); assay: Inhibition of HDAC1 (unknown origin) using Fluor de Lys substrate by fluorescence assay relative to control; settings: read-out: IC50
Sequence of Histone deacetylase 1 (Q13547 whole entry): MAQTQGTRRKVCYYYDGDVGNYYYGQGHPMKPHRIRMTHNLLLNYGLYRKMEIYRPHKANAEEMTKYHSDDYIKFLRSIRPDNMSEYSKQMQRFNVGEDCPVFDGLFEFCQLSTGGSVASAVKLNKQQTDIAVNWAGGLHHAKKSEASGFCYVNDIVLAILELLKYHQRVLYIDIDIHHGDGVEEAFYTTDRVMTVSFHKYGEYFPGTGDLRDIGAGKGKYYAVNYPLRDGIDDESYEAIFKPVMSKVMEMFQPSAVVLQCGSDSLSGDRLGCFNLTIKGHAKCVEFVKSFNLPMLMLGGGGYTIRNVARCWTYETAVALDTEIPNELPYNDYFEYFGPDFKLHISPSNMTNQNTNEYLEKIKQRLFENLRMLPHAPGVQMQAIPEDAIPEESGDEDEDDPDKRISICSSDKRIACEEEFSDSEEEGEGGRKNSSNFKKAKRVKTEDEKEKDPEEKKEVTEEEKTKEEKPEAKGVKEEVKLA

Histone deacetylase 2 = Histone deacetylase 2 (Homo sapiens, UniProt Q92769); assay: Inhibition of HDAC2 (unknown origin) using Fluor de Lys substrate by fluorescence assay relative to control
Sequence of Histone deacetylase 2 (Q92769 whole entry, canonical isoform): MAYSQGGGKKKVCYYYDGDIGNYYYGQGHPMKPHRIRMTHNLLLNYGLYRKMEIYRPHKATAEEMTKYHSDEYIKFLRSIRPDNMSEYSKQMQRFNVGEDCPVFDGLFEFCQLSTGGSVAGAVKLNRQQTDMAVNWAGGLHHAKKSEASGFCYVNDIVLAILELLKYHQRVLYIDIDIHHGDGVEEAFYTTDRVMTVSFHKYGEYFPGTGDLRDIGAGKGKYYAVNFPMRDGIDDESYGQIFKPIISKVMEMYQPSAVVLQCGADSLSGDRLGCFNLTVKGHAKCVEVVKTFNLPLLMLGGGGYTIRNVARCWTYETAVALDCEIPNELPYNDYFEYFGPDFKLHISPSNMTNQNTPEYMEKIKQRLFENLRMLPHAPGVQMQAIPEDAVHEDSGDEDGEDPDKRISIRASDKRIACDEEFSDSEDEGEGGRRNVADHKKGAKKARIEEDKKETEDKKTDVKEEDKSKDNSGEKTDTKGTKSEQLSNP
Method in brief: (§1)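 Recombinant HDAC isoform assays run by a contract lab. Compounds in DMSO, 10-dose IC50 mode, 3-fold serial dilution from 50 μM. Duplicate runs; IC50 from curve fitting.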

[1] = target: Histone deacetylase 9 (Homo sapiens) (UniProt Q9UKV0); assay: Inhibition of HDAC9 (unknown origin) using Fluor de Lys substrate by fluorescence assay relative to control; method in brief: as §1
Sequence of Histone deacetylase 9 (Homo sapiens) (Q9UKV0 whole entry): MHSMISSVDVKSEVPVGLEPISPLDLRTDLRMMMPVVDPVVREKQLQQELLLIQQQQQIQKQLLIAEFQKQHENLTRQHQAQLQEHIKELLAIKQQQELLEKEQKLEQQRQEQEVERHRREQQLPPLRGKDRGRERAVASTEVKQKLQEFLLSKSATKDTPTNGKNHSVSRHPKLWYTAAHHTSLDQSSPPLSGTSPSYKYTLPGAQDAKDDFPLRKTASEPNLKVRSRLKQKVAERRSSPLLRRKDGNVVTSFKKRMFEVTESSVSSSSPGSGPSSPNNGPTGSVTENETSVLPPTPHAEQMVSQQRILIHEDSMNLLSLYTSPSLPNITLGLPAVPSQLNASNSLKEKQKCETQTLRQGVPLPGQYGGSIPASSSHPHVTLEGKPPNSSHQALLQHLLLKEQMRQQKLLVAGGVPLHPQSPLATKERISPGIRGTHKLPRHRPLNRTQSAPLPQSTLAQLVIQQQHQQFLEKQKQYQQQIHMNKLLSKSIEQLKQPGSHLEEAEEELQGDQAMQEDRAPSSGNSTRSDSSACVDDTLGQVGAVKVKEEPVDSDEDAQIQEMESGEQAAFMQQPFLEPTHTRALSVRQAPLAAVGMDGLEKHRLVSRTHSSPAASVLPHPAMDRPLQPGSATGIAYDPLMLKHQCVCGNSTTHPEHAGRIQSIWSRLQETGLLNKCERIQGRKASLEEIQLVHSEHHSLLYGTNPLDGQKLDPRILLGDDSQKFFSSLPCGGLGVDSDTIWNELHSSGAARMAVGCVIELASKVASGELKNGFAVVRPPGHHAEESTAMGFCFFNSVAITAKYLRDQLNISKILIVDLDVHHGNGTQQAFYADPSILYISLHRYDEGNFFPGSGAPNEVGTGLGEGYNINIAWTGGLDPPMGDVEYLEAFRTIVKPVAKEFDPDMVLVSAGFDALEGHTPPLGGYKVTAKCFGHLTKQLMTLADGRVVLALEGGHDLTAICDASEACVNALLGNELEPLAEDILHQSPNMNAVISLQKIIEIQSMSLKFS

K562 = assay: Antiproliferative activity against human K562 assessed as reduction in cell viability measured after 72 hrs using alamar blue based fluorescence method; assay type: functional; settings: K562, 72 h
Method in brief: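 Leukemia lines grown in IMDM with penicillin/streptomycin, HL-60 with 20% FBS and K562 with 10% FBS, at 37 °C, 5% CO2. Cells in 96-well plates exposed to drug for 72 h. Alamar blue (1 mM solution) added for 5–6 h, fluorescence read at 530/590 nm.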

Homo sapiens = species: Homo sapiens; assay: Selectivity index, ratio of IC50 of HDCA8 (unknown origin) to IC50 of HDCA1 (unknown origin)
[2] = target: Class 1 histone deacetylase (Homo sapiens) (UniProt Q13547+O15379+Q92769+Q9BY41); assay: Inhibition of class I HDAC in human MCF7 cells assessed as increase in cellular histone H3 acetylation levels incubated for 24 hrs by Western blot; assay type: cell-based
Sequence of Class 1 histone deacetylase (Homo sapiens) (O15379 whole entry, looked up): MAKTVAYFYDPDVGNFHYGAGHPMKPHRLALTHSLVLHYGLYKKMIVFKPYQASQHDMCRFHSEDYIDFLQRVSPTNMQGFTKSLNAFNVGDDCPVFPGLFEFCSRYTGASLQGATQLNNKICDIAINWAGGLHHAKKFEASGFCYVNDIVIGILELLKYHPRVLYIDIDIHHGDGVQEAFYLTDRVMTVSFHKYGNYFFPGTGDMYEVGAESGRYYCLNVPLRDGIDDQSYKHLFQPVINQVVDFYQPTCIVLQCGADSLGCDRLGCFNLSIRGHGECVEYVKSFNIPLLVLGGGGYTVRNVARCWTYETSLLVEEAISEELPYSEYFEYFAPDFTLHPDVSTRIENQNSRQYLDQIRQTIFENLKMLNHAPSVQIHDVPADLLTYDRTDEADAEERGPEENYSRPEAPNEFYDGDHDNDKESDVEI
Sequence of Class 1 histone deacetylase (Homo sapiens) (Q13547 whole entry, looked up): as the sequence (Q13547 whole entry) above
Sequence of Class 1 histone deacetylase (Homo sapiens) (Q92769 whole entry, looked up): as the sequence (Q92769 whole entry, canonical isoform) above
Sequence of Class 1 histone deacetylase (Homo sapiens) (Q9BY41 whole entry, looked up): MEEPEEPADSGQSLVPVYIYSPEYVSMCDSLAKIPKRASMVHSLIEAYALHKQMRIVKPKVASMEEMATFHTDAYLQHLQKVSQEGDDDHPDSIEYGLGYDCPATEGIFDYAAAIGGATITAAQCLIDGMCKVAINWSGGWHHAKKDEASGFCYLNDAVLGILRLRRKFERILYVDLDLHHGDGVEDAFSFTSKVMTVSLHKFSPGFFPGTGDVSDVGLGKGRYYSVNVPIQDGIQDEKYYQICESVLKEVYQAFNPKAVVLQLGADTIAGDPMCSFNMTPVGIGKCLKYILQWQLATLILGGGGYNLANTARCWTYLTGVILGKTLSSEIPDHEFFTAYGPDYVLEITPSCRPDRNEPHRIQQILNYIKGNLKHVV
Method in brief: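 MCF-7 cells (1×10^6) seeded overnight, treated 24 h at 0.25, 2.5 or 25 μM. Lysed with protease inhibitor (EDTA-free); 30 µg total protein run on SDS-PAGE, blotted to nitrocellulose, probed for acetyl-H3, ECL detection.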

CCRF-CEM = assay: Growth inhibition of human CCRF-CEM cells assessed as cell growth inhibition at 10 uM incubated for 48 hrs by sulforhodamine B assay; assay type: functional; settings: read-out: GI
HOP-62 = assay: Growth inhibition of human HOP62 cells assessed as cell growth inhibition at 10 uM incubated for 48 hrs by sulforhodamine B assay; assay type: functional; settings: HOP-62, 48 h, read-out: GI
HOP-92 = assay: Growth inhibition of human HOP92 cells assessed as cell growth inhibition at 10 uM incubated for 48 hrs by sulforhodamine B assay; assay type: functional; settings: HOP-92, 48 h, read-out: GI
NCI-H23 = assay: Growth inhibition of human NCI-H23 cells assessed as cell growth inhibition at 10 uM incubated for 48 hrs by sulforhodamine B assay; assay type: functional; settings: NCI-H23, 48 h, read-out: GI
NCI-H460 = assay: Growth inhibition of human NCI-H460 assessed as cell growth inhibition at 10 uM incubated for 48 hrs by sulforhodamine B assay; assay type: functional; settings: NCI-H460, 48 h, read-out: GI
SW-620 = assay: Growth inhibition of human SW620 cells assessed as cell growth inhibition at 10 uM incubated for 48 hrs by sulforhodamine B assay; assay type: functional; settings: SW-620, 48 h, read-out: GI
SF-268 = assay: Growth inhibition of human SF268 cells assessed as cell growth inhibition at 10 uM incubated for 48 hrs by sulforhodamine B assay; assay type: functional; settings: SF-268, 48 h, read-out: GI
PC-3 = assay: Growth inhibition of human PC3 cells assessed as cell growth inhibition at 10 uM incubated for 48 hrs by sulforhodamine B assay; assay type: functional; settings: PC-3, 48 h, read-out: GI
TK-10 = assay: Growth inhibition of human TK10 cells assessed as cell growth inhibition at 10 uM incubated for 48 hrs by sulforhodamine B assay; assay type: functional; settings: TK-10, 48 h, read-out: GI
U-251 = assay: Growth inhibition of human U251 cells assessed as cell growth inhibition at 10 uM incubated for 48 hrs by sulforhodamine B assay; assay type: functional; settings: U-251, 48 h, read-out: GI
Malme-3M = assay: Growth inhibition of human MALME-3M cells assessed as cell growth inhibition at 10 uM incubated for 48 hrs by sulforhodamine B assay; assay type: functional; settings: read-out: GI
M14 = assay: Growth inhibition of human M14 cells assessed as cell growth inhibition at 10 uM incubated for 48 hrs by sulforhodamine B assay; assay type: functional; settings: M14, 48 h, read-out: GI
MDA-MB-435 = assay: Growth inhibition of human MDA-MB-435 cells assessed as cell growth inhibition at 10 uM incubated for 48 hrs by sulforhodamine B assay; assay type: functional; settings: MDA-MB-435, 48 h, read-out: GI
SK-MEL-2 = assay: Growth inhibition of human SK-MEL-2 cells assessed as cell growth inhibition at 10 uM incubated for 48 hrs by sulforhodamine B assay; assay type: functional; settings: SK-MEL-2, 48 h, read-out: GI
SK-MEL-5 = assay: Growth inhibition of human SK-MEL-5 cells assessed as cell growth inhibition at 10 uM incubated for 48 hrs by sulforhodamine B assay; assay type: functional; settings: SK-MEL-5, 48 h, read-out: GI
IGROV-1 = assay: Growth inhibition of human IGROV1 cells assessed as cell growth inhibition at 10 uM incubated for 48 hrs by sulforhodamine B assay; assay type: functional; settings: IGROV-1, 48 h, read-out: GI
OVCAR-4 = assay: Growth inhibition of human OVCAR4 cells assessed as cell growth inhibition at 10 uM incubated for 48 hrs by sulforhodamine B assay; assay type: functional; settings: OVCAR-4, 48 h, read-out: GI
OVCAR-8 = assay: Growth inhibition of human OVCAR8 cells assessed as cell growth inhibition at 10 uM incubated for 48 hrs by sulforhodamine B assay; assay type: functional; settings: OVCAR-8, 48 h, read-out: GI
Hs-578T = assay: Growth inhibition of human Hs 578T cells assessed as cell growth inhibition at 10 uM incubated for 48 hrs by sulforhodamine B assay; assay type: functional; settings: read-out: GI
MDA-MB-231 = assay: Growth inhibition of human MDA-MB-231 cells assessed as cell growth inhibition at 10 uM incubated for 48 hrs by sulforhodamine B assay; assay type: functional; settings: MDA-MB-231, 48 h, read-out: GI
[3] = Clearance in Sprague-Dawley rat at 1 mg/kg, iv by LC-MS/MS analysis; assay type: ADME, organism-based; settings: in vivo
Method in brief: (§2)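 Male SD rats, 199-214 g, three per route. Single iv dose of 1 mg/kg or oral dose of 10 mg/kg. About 200 μL blood drawn from the jugular vein into heparinized tubes at set times, then spun to plasma. 30 μL plasma precipitated with CH3CN containing verapamil and glibenclamide as internal standards. Plasma drug level measured by LC-MS/MS.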

[4] = AUC (0 to infinity) in Sprague-Dawley rat at 10 mg/kg, po by LC-MS/MS analysis; assay type: ADME, organism-based; parameters: dose 10 mg/kg, time infinity, route oral; settings: in vivo; method in brief: as §2

Nc1cc(F)ccc1NC(=O)c1ccc(CNC(=O)/C=C2\NC(=O)c3ccccc32)cc1
IC50 (Histone deacetylase 1): 65.1 nM
IC50 (Histone deacetylase 2): 75 nM
inhibition [1]: inactive
IC50 (K562): 193 nM
Ratio IC50 (Homo sapiens): 17
inhibition [2]: Dose-dependent effect
inhibition of growth at 10 µM (CCRF-CEM): 84.5%
inhibition of growth at 10 µM (HOP-62): 29.9%
inhibition of growth at 10 µM (HOP-92): 58.6%
inhibition of growth at 10 µM (NCI-H23): 26.5%
inhibition of growth at 10 µM (NCI-H460): 26.8%
inhibition of growth at 10 µM (SW-620): 40.1%
inhibition of growth at 10 µM (SF-268): 36%
inhibition of growth at 10 µM (PC-3): 39.4%
inhibition of growth at 10 µM (TK-10): 72.3%
inhibition of growth at 10 µM (U-251): 35.9%
inhibition of growth at 10 µM (Malme-3M): 52.6%
inhibition of growth at 10 µM (M14): 29.4%
inhibition of growth at 10 µM (MDA-MB-435): 28.8%
inhibition of growth at 10 µM (SK-MEL-2): 52%
inhibition of growth at 10 µM (SK-MEL-5): 34.7%
inhibition of growth at 10 µM (IGROV-1): 22.8%
inhibition of growth at 10 µM (OVCAR-4): 21.3%
inhibition of growth at 10 µM (OVCAR-8): 55.9%
inhibition of growth at 10 µM (Hs-578T): 29.3%
inhibition of growth at 10 µM (MDA-MB-231): 22.4%
clearance [3]: 21.3 mL/min/kg
AUC(0-inf) [4]: 1740 ng·h/mL
